From PubChem BioAssay
Mdm2 MdmX PPI: disrupts the human Mdm2-MdmX interaction; O15151+Q00987; SaOS-2 split-luciferase Mdm2/MdmX complementation, luminescence; inhibition, % at 8 µM; 330,000 tested, 3% active; AID 485346;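 active means inhibition of at least 50% at 8 µM in the primary screen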
Target sequence (O15151 whole entry, looked up): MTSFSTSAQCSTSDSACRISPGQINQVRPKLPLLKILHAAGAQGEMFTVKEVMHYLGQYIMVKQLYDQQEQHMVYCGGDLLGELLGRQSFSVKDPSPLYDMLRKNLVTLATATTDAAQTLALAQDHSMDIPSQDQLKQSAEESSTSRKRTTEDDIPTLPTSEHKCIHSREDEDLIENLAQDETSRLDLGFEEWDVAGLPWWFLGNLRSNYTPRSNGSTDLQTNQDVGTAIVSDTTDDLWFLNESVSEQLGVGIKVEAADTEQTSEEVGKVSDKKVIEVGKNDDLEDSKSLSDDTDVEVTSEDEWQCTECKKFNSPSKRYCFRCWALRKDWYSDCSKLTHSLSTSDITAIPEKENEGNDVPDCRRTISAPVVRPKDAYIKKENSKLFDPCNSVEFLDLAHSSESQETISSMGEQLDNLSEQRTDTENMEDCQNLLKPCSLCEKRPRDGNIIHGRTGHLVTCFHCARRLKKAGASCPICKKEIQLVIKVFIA
Target sequence (Q00987 whole entry, looked up): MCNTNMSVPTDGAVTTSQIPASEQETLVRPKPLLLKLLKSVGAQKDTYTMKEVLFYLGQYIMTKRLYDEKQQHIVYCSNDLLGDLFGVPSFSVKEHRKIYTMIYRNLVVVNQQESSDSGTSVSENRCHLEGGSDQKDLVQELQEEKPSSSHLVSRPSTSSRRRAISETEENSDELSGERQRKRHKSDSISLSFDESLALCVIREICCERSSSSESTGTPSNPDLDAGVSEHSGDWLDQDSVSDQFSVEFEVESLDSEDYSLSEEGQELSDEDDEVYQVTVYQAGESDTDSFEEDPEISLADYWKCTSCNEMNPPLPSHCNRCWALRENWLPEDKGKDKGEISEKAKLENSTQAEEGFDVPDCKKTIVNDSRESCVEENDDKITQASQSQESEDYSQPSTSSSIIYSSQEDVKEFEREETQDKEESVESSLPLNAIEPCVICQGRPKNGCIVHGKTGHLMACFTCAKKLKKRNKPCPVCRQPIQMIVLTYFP
Calb FLC: affects C. albicans growth with fluconazole | C. albicans CaCi-2 (fluconazole-resistant clinical isolate) + fluconazole, Alamar Blue growth, 48 h | growth inhibition, % (concentration not given with the values) | 300,000 tested, 0.57% active | AID 1979;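 active means growth inhibition above about 58% in most replicates, limit read from the data, passing the limit was not always enough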;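 further: all wells also contain fluconazole at 8 µg/ml as a sub-toxic cotreatment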
SKKanGAS inh: inhibitors of SKKanGAS S. pyogenes growth in kanamycin (SK-promoter or general growth effect); BacTiter-Glo, 6 h; inhibition, % at 7.5 µM; 300,000 tested, 1.3% active; AID 1662;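 active means mean replicate score, as percent of positive control median, at least 50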;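 further: strain carries kanamycin resistance gene driven by streptokinase promoter and grows in 40 µg/ml kanamycin; loss of luminescence reflects streptokinase promoter inhibition or plain growth inhibition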
Beta cell apopt: blocks beta cell apoptosis | INS-1E cytokine-induced death, ATP luminescence, 48 h; percent of positive-control rescue, neutral wells zero | protection from apoptosis, % (test concentration not listed) | 300,000 tested, 0.8% active | AID 435005;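 active means Every replicate reaches about 75%, or at least half do and their mean reaches it too, limit read from the data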;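 further: higher means more ATP so stronger rescue from cytokine killing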
CSC inhib: cancer stem cell inhibition; cancer stem cell-like cells viability, luminescence; inhibition, % at 7.5 µM; 300,000 tested, 1.1% active; in the data active means inhibition above about 75%; tested in HMLE shEcad cells
T cruzi repl: blocks replication of Trypanosoma cruzi. T. cruzi beta-gal in NIH3T3, luminescence, 90 h. inhibition, % (concentration not given with the values). 300,000 tested, 1.4% active. AID 1885;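 active means mean inhibition across valid replicates above about 55%, limit read from the data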;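 further: signal also drops with host cell toxicity which is not excluded here; higher percent means less beta-gal luminescence so fewer parasites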
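System – NIH/3T3 host cells with β-galactosidase reporter T. cruzi · Doses – single 50 nL compound addition per well in DMSO · Reagent – 5000 T. cruzi trypomastigotes/well · Medium – Low-serum DMEM with 2% FBS · Timing – ≥90 h infection period, 3 h prior cell attachment · Evaluation – parasite load inhibition, % · Technique – GalScreen luminescence, 60 min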
Mdm2-MdmX conf: human Mdm2/MdmX binding inhibition, confirmed; shares compounds with Mdm2 MdmX PPI; luminescent assay; inhibition, % at 8 µM; 10,000 tested, 55% active; AID 489028; in the data active means inhibition above about 40%
FLuc counter: full-length luciferase inhibition in Mdm2/MdmX counter-screen. shares compounds with Mdm2 MdmX PPI. SaOS-2 full-length luciferase counterscreen, luminescence. inhibition, % at 8 µM. 6,200 tested, 77% active. AID 504607;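 active means mean inhibition at 8 µM reaching about 37%, which flags the compound as non-specific, limit read from the data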;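 further: p53-null SaOS-2 cells with luciferase driven by a doxycycline-inducible promoter; compound on cells about two nights before reading with doxycycline added after day one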
Hits are given with their value. In the library only some 5.7% were active in any assay of this set; here they are far more common.

Screening COC(=O)c1ccc(NC(=O)CNC(=O)c2sc3ccccc3c2Cl)cc1 returned Mdm2 MdmX PPI 94, Beta cell apopt inactive, Mdm2-MdmX conf 49 and FLuc counter 93.
For O=C1CCc2cc(NS(=O)(=O)c3ccc(Br)cc3)cc3c2N1CC3 the results were Mdm2 MdmX PPI inactive, Calb FLC inactive, SKKanGAS inh inactive, Beta cell apopt inactive, CSC inhib inactive and T cruzi repl inactive.
Screening COc1ccc(C2CC(=O)c3cnc(NC(=O)c4ccccc4)nc3C2)c(OC)c1 (stereo not drawn) returned Mdm2 MdmX PPI 57.6, Calb FLC inactive, SKKanGAS inh inactive, Beta cell apopt inactive, CSC inhib inactive, T cruzi repl inactive, Mdm2-MdmX conf 41.0 and FLuc counter 70.7.
O=C(N/N=C/c1c[nH]c2ccccc12)c1ccc(Cl)cc1 was read as Mdm2 MdmX PPI inactive, Calb FLC inactive, SKKanGAS inh inactive, CSC inhib inactive and T cruzi repl inactive.
`CN(C)CCn1c(=N)n(CC(O)c2ccc(Cl)c(Cl)c2)c2ccccc21` (stereo not drawn) gave Mdm2 MdmX PPI 71, Calb FLC inconclusive, SKKanGAS inh inactive, Beta cell apopt inactive, CSC inhib inactive, T cruzi repl inactive, Mdm2-MdmX conf 55 and FLuc counter 74.
Screening Cc1cccc(N=C2NN=C(c3ccc4c(c3)OCCO4)CS2)c1 returned Mdm2 MdmX PPI inactive, Calb FLC inactive, SKKanGAS inh inactive, Beta cell apopt inactive, CSC inhib inactive and T cruzi repl inactive.
COC(=O)c1ccc(Cl)c(NS(=O)(=O)c2ccc3c(c2)OCCO3)c1 was read as Mdm2 MdmX PPI 53, Calb FLC inactive, SKKanGAS inh inactive, Beta cell apopt inactive, CSC inhib inactive, T cruzi repl inactive, Mdm2-MdmX conf 47 and FLuc counter 55.
C[C@@H]1CN([C@@H](C)CO)C(=O)Cc2cc(NC(=O)Nc3cccc4ccccc34)ccc2O[C@@H]1CN(C)Cc1ccc(C(F)(F)F)cc1 was read as Mdm2 MdmX PPI 65, Beta cell apopt inactive, CSC inhib inactive and Mdm2-MdmX conf inactive.
`Cc1ccc(S(=O)(=O)CCC(=O)Nc2nc(-c3cccnc3)cs2)cc1` gave Mdm2 MdmX PPI 58.5, Calb FLC inactive, SKKanGAS inh inactive, Beta cell apopt inactive, CSC inhib inactive, T cruzi repl inactive, Mdm2-MdmX conf inactive and FLuc counter 66.3.
`O=c1[nH]c(=O)n(Cc2ccco2)c2c1C(C(F)(F)F)(C(F)(F)F)N=C(C1CCCCC1)N2` gave Mdm2 MdmX PPI inactive, Calb FLC inactive, SKKanGAS inh inactive, Beta cell apopt inactive, CSC inhib inactive and T cruzi repl inactive.
CCOC(=O)c1csc(NC(=O)C2=COCCO2)n1 was read as Mdm2 MdmX PPI inactive, Calb FLC inactive, SKKanGAS inh inactive, Beta cell apopt inactive, CSC inhib inactive and T cruzi repl inactive.
`COc1ccc(C2=Nn3c([n+](C)c4ccccc43)SC2)cc1` gave Mdm2 MdmX PPI 60, Calb FLC inactive, SKKanGAS inh inactive, Beta cell apopt 112, CSC inhib inactive, T cruzi repl 70 and Mdm2-MdmX conf inactive.
For Cc1nc2ccccc2c(=O)n1/N=C/c1ccc(O)c(O)c1O the results were Mdm2 MdmX PPI inactive, Calb FLC inactive, SKKanGAS inh inactive, Beta cell apopt inactive, CSC inhib inactive and T cruzi repl inactive.
Screening CCOC(=O)c1c(C)nc2sc3c(=O)n(-c4ccc(C(C)=O)cc4)nnc3c2c1-c1ccc(Cl)cc1 returned Mdm2 MdmX PPI 72, Calb FLC inactive, SKKanGAS inh inactive, Beta cell apopt inactive, CSC inhib inactive, T cruzi repl inactive, Mdm2-MdmX conf 50 and FLuc counter 49.
For CN(C(=O)c1ccc(NC(=O)Cc2cccc(NC(=O)C3CCN(C(=O)C4CCCCC4)CC3)c2)cc1)C1CCCC1 the results were Mdm2 MdmX PPI inactive, Beta cell apopt inactive and CSC inhib inactive.
Cc1ccc(S(=O)(=O)NCC(=O)N(CC2CCCO2)C(C(=O)NCC2CCCO2)C(C)C)cc1 (stereo not drawn) was read as Mdm2 MdmX PPI inactive, Calb FLC inactive, SKKanGAS inh inactive, Beta cell apopt inactive and T cruzi repl inactive.
CC(=O)NC12CC3CC(C1)CC(C(=O)Nc1nc4ccc(S(C)(=O)=O)cc4s1)(C3)C2 was read as Mdm2 MdmX PPI inactive, Calb FLC inactive, SKKanGAS inh inactive, Beta cell apopt inactive, CSC inhib inactive and T cruzi repl inactive.
`CN(C)CCCNC(=O)c1ccc(-c2nc(-c3ccc(Cl)cc3)cs2)cc1` gave Mdm2 MdmX PPI 87, Calb FLC 100, SKKanGAS inh inactive, Beta cell apopt inactive, CSC inhib 100, T cruzi repl 65, Mdm2-MdmX conf 94 and FLuc counter inactive.
`Cn1nnnc1N=N/C(=N/Nc1ccccc1)c1ccccc1` gave Mdm2 MdmX PPI 86.1, Calb FLC inactive, SKKanGAS inh inactive, Beta cell apopt 125.9, CSC inhib inactive, T cruzi repl inactive, Mdm2-MdmX conf 85.2 and FLuc counter 49.4.
CCCCCc1cc(=O)oc2c(C(CCN3CCCC3)c3ccc(N(C)C)cc3)c(OC)cc(OC)c12 (stereo not drawn) was read as Mdm2 MdmX PPI 97, Calb FLC inactive, SKKanGAS inh inactive, Beta cell apopt inactive, CSC inhib inactive, T cruzi repl inactive, Mdm2-MdmX conf inactive and FLuc counter 53.
